Test results reported in paper PMC6873108 (Journal of Medicinal Chemistry, 2019).
Entries after “also recorded” stand apart in the source; their conditions may differ. Each block holds one compound with its values, some of them ahead of it.

Assays:
[1] = test system: P. aeruginosa PA14; settings: vs DMSO control; cited from earlier work
[2] = target: T1, LecBPA14 (Pseudomonas aeruginosa, UniProt A0A0H2ZE85); settings: read-out: LecBPA14 IC50; previously published; cited from earlier work
T1 sequence (A0A0H2ZE85 2-115): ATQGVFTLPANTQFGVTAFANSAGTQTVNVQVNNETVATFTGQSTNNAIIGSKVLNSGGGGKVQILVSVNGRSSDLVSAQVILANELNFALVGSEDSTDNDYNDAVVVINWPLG

[3] = mice; as reported; cited from earlier work
[4] = cited from earlier work
[5] = Plasma stability assay; assay type: in vitro ADME, mouse; settings: 25 μM, 37 °C, period of 120 min
Summary of the method: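 Test compound (DMSO stock) spiked into mouse plasma (pH 7.4) at final 25 μM and incubated at 37 °C. Samples taken at 0, 15, 30, 60, 90 and 120 min, extracted with methanol containing internal standard (5 min shaking), centrifuged, and supernatants analyzed by reversed-phase C18 HPLC (water/acetonitrile + 0.1% formic acid gradient). Controls were procaine, propoxycaine and procainamide at 250 μM.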

[6] = test system: mCherry-expressing P. aeruginosa; assay: Bacterial growth by total fluorescence intensity; assay type: cell-based, Pseudomonas aeruginosa; settings: 100 μM, 23 h, vs DMSO control
[7] = target: LecBPAO1 (Pseudomonas aeruginosa, UniProt Q9HYN5); assay: Isothermal titration calorimetry; assay type: binding; settings: ITC, 25 °C, mean
[8] = target: T1, LecBPA14; settings: ITC, 25 °C, mean
[9] = Plasma protein binding; assay type: in vitro ADME, mouse; settings: murine plasma, 100 μM, 37 °C, 2 h
[10] = test system: Hep G2 cells; assay: MTT assay; assay type: cell-based, human; settings: up to 100 μM, 24 h
Summary of the method: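 Hep G2 cells grown in DMEM + 10% heat-inactivated FCS (37 °C, 5% CO2) to 75% confluency, then exposed 24 h to compound (0.01–100 μM; DMSO stock diluted in PBS, final 0.1% DMSO). Controls: vehicle, medium, and cells lysed with 0.5% Triton X-100. After two washes, MTT (final 1 mg/mL) for 3 h, then 0.04 M HCl/2-propanol for 15 min at room temperature. A560 read against 670 nm reference; normalized as (A–B)/(C–B) to Triton and vehicle controls.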

Chain of LecBPAO1 (Q9HYN5 2-115 limits assumed): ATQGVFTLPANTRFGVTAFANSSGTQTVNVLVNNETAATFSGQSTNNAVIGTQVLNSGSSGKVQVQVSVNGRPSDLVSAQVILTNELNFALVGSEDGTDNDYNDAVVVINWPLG

stability in murine plasma [5]: fully stable
Structure (SMILES): Cc1ccc(S(=O)(=O)NC[C@H]2O[C@@H](C)[C@@H](O)[C@@H](O)[C@@H]2O)s1 [Compound 23, N-β-L-Fucopyranosylmethyl 5-Methyl-2-thiophenesulfonamide]

stability in murine plasma [5]: fully stable
Structure (SMILES): C[C@@H]1O[C@H](CNS(=O)(=O)c2cc(Cl)c(Cl)s2)[C@@H](O)[C@H](O)[C@@H]1O [Compound 27, N-β-L-Fucopyranosylmethyl 4,5-Dichloro-2-thiophenesulfonamide]

stability in murine plasma [5]: fully stable
Structure (SMILES): C[C@@H]1O[C@H](CNS(=O)(=O)c2ccc(C#Cc3ccccc3)s2)[C@@H](O)[C@H](O)[C@@H]1O [Compound 29, N-β-L-Fucopyranosylmethyl 5-Phenylethynyl-2-thiophenesulfonamide]
plasma protein binding (in words) [9]: highly bound; also recorded: very high plasma protein binding
bacterial growth (total fluorescence intensity) [6]: comparable densities
toxicity to Hep G2 cells (in words) [10]: weak toxicity; also recorded: moderate mammalian cytotoxicity

Further lines, the compound ahead of its results:

Structure (SMILES): CO[C@H]1O[C@H](CO)[C@@H](O)[C@H](O)[C@@H]1O [Compound 1, methyl α-D-mannoside]
effect on biofilm formation [1]: nonsignificant effect

Structure (SMILES): COc1ccc(/C=C/C(=O)NC[C@H]2O[C@@H](C)[C@@H](O)[C@@H](O)[C@@H]2O)cc1OC [Compound 5]
IC50 [2]: 2800 nM

Structure (SMILES): Cc1cc(C)c(S(=O)(=O)NC[C@H]2O[C@@H](C)[C@@H](O)[C@@H](O)[C@@H]2O)c(C)c1 [Compound 6]
toxicity in a murine pharmacokinetics model [3]: nontoxic
metabolic stability against liver microsomes and murine plasma [4]: good metabolic stability

Structure (SMILES): C[C@@H]1O[C@H](CNS(=O)(=O)c2cccs2)[C@@H](O)[C@H](O)[C@@H]1O [Compound 7]
toxicity in a murine pharmacokinetics model [3]: nontoxic
metabolic stability against liver microsomes and murine plasma [4]: good metabolic stability

Structure (SMILES): Cc1oncc1S(=O)(=O)NC[C@H]1O[C@@H](C)[C@@H](O)[C@@H](O)[C@@H]1O [Compound 17, N-β-L-Fucopyranosylmethyl 5-Methyl-4-isoxazolesulfonamide]
stability in murine plasma [5]: fully stable

Structure (SMILES): Cc1cc(S(=O)(=O)NC[C@H]2O[C@@H](C)[C@@H](O)[C@@H](O)[C@@H]2O)c(C)s1 [Compound 22, N-β-L-Fucopyranosylmethyl 2,5-Dimethyl-3-thiophenesulfonamide]
bacterial growth (total fluorescence intensity) [6]: comparable densities
-TΔS LecBPAO1 [7]: 3.23 kcal/mol
ΔH LecBPAO1 [7]: -11.3 kcal/mol
stability in murine plasma [5]: fully stable
-TΔS LecBPA14 [8]: 0.789 kcal/mol
ΔH LecBPA14 [8]: -9.66 kcal/mol

Structure (SMILES): CO[C@@H]1O[C@@H](C)[C@@H](O)[C@@H](O)[C@@H]1O [Compound 42, methyl α-L-fucoside]
effect on biofilm formation [1]: nonsignificant effect
